Screening results (PubChem BioAssay)
Compounds with a hit are over-represented: about 3.7% of the library has one in this group of screens.
hERG rescue = hERG rescue from dofetilide block, primary screen, cell-based, CHO-hERG, FluxOR thallium flux, dofetilide IC70 | dofetilide IC70 present | activation (rescue from dofetilide block), less the hit threshold, % at 10 µM | hit rate 0.51% among 310,000 | AID 1511, 2009;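 active = activation above the mean of controls blocked by dofetilide plus 5 SD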;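 also: thallium influx through hERG after potassium depolarization seen as dye fluorescence rise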
Kir21 block = inhibitors of mouse Kir2.1 inward-rectifier potassium channel; B-score at 10 µM; hit rate 0.85% among 310,000; Inward rectifier potassium channel 2 (Mus musculus), P35561; AID 1672, 2009; HEK293-Kir2.1, FluxOR thallium flux fluorescence; stronger effect = lower value;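 active = fluorescence ratio B-score at or below minus 3 SD of library scores, with starting-brightness B-score within 2 SD, cut at about -4.2 in these data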;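 also: channel flux triggered by added potassium and thallium sulfate stimulus; B-score of peak minus minimum fluorescence over baseline after thallium stimulus; more negative B-score means stronger Kir2.1 block with less thallium influx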
KCNK9 block = KCNK9 potassium channel inhibitors, primary screen, HEK293 cells, thallium flux; Potassium channel subfamily K member 9 (Homo sapiens), Q9NPC2; FluxOR thallium flux fluorescence; stronger effect = lower value; B-score at 10 µM; hit rate 1.2% among 310,000; AID 488922, 2010;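 active = ratio B-score over 3 SD below the library mean, with starting fluorescence within 5 SD of its mean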;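 also: negative B-score means less thallium flux so channel inhibition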
KCNK3 block = human KCNK3 channel inhibitors, primary screen, CHO cells, FluxOR thallium flux, B-score | hit rate 0.84% among 340,000 | Potassium channel subfamily K member 3 (Homo sapiens), O14649 | FluxOR fluorescence; stronger effect = lower value | B-score at 10 µM;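 active = B-score under library mean minus 4 SD, starting fluorescence ratio at most library mean plus 5 SD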;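 also: more negative B-score means stronger inhibition of thallium flux through KCNK3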
KCNQ1 act = potentiators or activators of KCNQ1 channel, primary screen, cell-based, thallium flux, high-throughput | hit rate 0.35% among 310,000 | Potassium voltage-gated channel subfamily KQT member 1 (Homo sapiens), P51787 | B-score at 10 µM | CHO-K1 KCNQ1, thallium flux FluxOR fluorescence; stronger effect = higher value;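 active = fluorescence ratio B-score, a plate-corrected score, at least three library SD, with initial intensity B-score within 5 SD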
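System: CHO-K1 cells stably expressing KCNQ1 / Medium: assay buffer for compound exposure, DMSO matched across wells / Reagent: thallium- and potassium-containing depolarizing buffer / Compound: one concentration, matched DMSO / Incubation: 20 min compound pretreatment at room temperature / Measured by: kinetic FluxOR fluorescence, 10 s baseline plus 110 s post-stimulus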
KCNQ1 inh = inhibitors of human KCNQ1 channel, primary screen, cell-based, thallium flux, high-throughput; Potassium voltage-gated channel subfamily KQT member 1 (Homo sapiens), P51787; CHO-K1 KCNQ1, FluxOR thallium flux fluorescence; stronger effect = higher value; B-score at 10 µM; hit rate 1.3% among 310,000; AID 2642, 2010;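 active = compounds whose thallium flux B-score, printed positive for inhibition, exceeds three library SD while starting fluorescence stays within three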;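 also: channel opened by potassium depolarization with thallium stimulus after 20 min compound exposure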
The depositor's hits bear a star; i = inactive; · = not tested or not shown.

SMILES	hERG rescue	Kir21 block	KCNK9 block	KCNK3 block	KCNQ1 act	KCNQ1 inh
CC(C)OC(=O)/C(=C\c1cccnc1)NC(=O)c1ccccc1	-5	-0.15	i	i	i	i
CCCCCCSc1cccc(-c2nc3ccc(Cl)cn3c2NCCCC)c1	·	·	·	i	·	·
COc1ccc2nc(N(CCN(C)C)C(=O)c3ccc4ccccc4c3)sc2c1	-16	-0.17	i	i	i	i
CCCCc1sc(-c2c(C#N)c(N)nc3c2CCCCC3)cc1[N+](=O)[O-]	-4	1.3	-6.7*	i	i	i
CCC(CO)N=C1CC(C)(C)CC(=O)/C1=C(/O)CCCN1C(=O)c2ccccc2C1=O (centres undefined)	-18	-2.1	i	i	i	i
CC(C)OC(=O)CN1C(=O)S/C(=C/c2ccc(N3CCCCC3)o2)C1=O	0	-4.8	-7.8*	i	i	i
O=[N+]([O-])c1cc(S(=O)(=O)Nc2ccccc2)ccc1NCc1cccnc1	-7	-1.4	i	i	i	i
O=C(O)c1sccc1NC(=O)c1c(Cl)cccc1Cl	-11	-0.31	i	i	i	i
O=C(c1c[nH]c2ccccc2c1=O)N1CCCCCC1	-17	0.08	i	i	i	i
Cc1ccc(NC(=O)c2sccc2-n2cccc2)c(C)c1	-17	-0.16	-8.1*	i	i	i
CCCCCCCCCc1nc2sc3c(c2c(=O)n1NC(=O)c1ccc([N+](=O)[O-])cc1)CC(C)(C)OC3	-10	-0.18	i	i	i	7*
Cc1nnc(SCc2nnc(-c3cccs3)o2)n1Cc1ccccc1	1	0.38	i	i	i	i
O=C1c2ccncc2C(=O)N1Cc1cccc(Cl)c1	-2	-0.51	i	i	i	i
COc1cc(NC(=O)c2csc(-c3ccncc3)n2)cc(C(=O)Nc2cccc(C(F)(F)F)c2)c1	-26	0.51	i	i	i	11*
Cc1cccc(OCC(O)CN2CCc3ccccc3C2)c1 (centres undefined)	-11	-8.8*	i	i	i	i
Cc1ccc(-c2ocnc2C(=O)Nc2ccccc2NC(=O)c2ccccn2)cc1	-7	1.9	i	i	i	i
O=C(NC(=S)Nc1ccc(N2CCOCC2)c(Cl)c1)C(c1ccccc1)c1ccccc1	-6	0.72	i	i	i	6*
Cc1ccc(S(=O)(=O)N2CCN(C(=O)NCc3ccc(C(=O)O)cc3)CC2)cc1	-6	0	i	i	i	i
Brc1ccccc1OCCCCn1cnc2ccccc21	-21	-0.21	i	i	i	8*
N=c1c2c(-c3ccccc3)c(-c3ccccc3)n(Cc3ccco3)c2ncn1CCO	-15	-9.9*	i	i	i	i
Cc1ccc(-n2ncc(C(=O)Nc3cc(Cl)cc(Cl)c3)c2C2CCNCC2)cc1C	-25	-7.3*	i	i	17*	i
O=C(CC1CCCCC1)N=C1SC2CS(=O)(=O)CC2N1c1ccccc1 (centres undefined)	-12	2.2	i	i	i	i
COc1ccc(CNC(=O)CCCCCNC(=O)N2CCn3c2nc2ccccc23)cc1	-9	2	i	i	i	i
COc1ccc(C)cc1NC(=O)C(=O)NNC(=O)COc1ccc(Cl)cc1	88*	0.12	i	i	59*	i
CN(CCCNC(=O)CCCOc1cc(=O)n(C)c2ccccc12)Cc1ccccc1	-7	0.57	i	i	8*	i
SMILES	hERG rescue	Kir21 block	KCNK9 block	KCNK3 block	KCNQ1 act	KCNQ1 inh
OC(CNCc1ccccc1)(c1ccccc1)c1ccccc1	-10	-4.6*	i	i	i	i
COc1ccccc1NC(=O)/C(=C\c1cccnc1)NC(=O)c1ccc(C)cc1	-5	2.4	i	i	i	i
Cc1oc2c(cc(NS(=O)(=O)c3ccc4c5c(cccc35)C(=O)N4)c3ccccc32)c1C(=O)OC(C)C	-11	0.4	-7.6*	i	i	i
COc1ccc2o/c(=N\O)c(C(=O)Nc3ccc(C)cc3)cc2c1	-11	-1.5	i	i	i	6*
CCN(CCNCC(O)COCc1ccc(Cl)cc1)c1cccc(C)c1 (centres undefined)	-20	-7.5*	i	i	i	i
CCC1CCCCN1CCCNC(=O)C1CCN(Cc2nc(-c3ccc(Cl)cc3)oc2C)CC1 (centres undefined)	-9	-1.2	i	i	i	i
Cc1csc(NC(=O)CCC(=O)N(CC(=O)NC2CCCCC2)c2ccccc2)n1	-8	2.1	i	i	i	i
COC(=O)c1ccccc1CSc1nsc(/C=C/N(C)C)c1C#N	-20	-0.12	i	i	i	6*
O=C(N/N=C/c1ccccc1)c1ccc(CN2C(=O)c3cccc4cccc2c34)cc1	-3	-1.4	i	i	i	i
Cc1ccc(-n2nc3c(=O)n(CCCC(=O)NCc4ccc(C)o4)nc(C)c3c2C)cc1	-9	-0.62	i	i	i	i
CCCNc1c(NS(=O)(=O)c2cccc(C#N)c2)c(=O)oc2ccccc12	-1	0.19	i	i	i	i
O=C1C(=O)N(CCN2CCOCC2)C(c2cccnc2)/C1=C(/O)c1ccccc1 (centres undefined)	-8	1.4	i	·	i	i
Cc1sc2ncnc(SCc3ccc(C(=O)O)cc3)c2c1C	-5	0.42	i	i	i	i
COc1ccc(CCNC(=O)c2cc3ccccc3oc2=O)cc1	7.8*	0.86	i	i	i	i
COc1ccc(-c2c[n+]3c4n2CCCCC4=C(c2ccccc2)C3)cc1	-33	-1.7	i	i	i	7*
Cc1cccc(C)c1NC(=O)/C(=C/c1ccco1)c1ccccc1	-12	0.03	i	i	i	i
CN(C)CCN(Cc1ccco1)C(=O)c1cc2c(Cl)nc3ccccc3c2s1	-7	-0.05	i	i	i	i
CCc1cc(C(=O)NC2CCCc3c2cnn3-c2cccc(C)c2C)n(C)n1 (centres undefined)	-16	-0.56	i	·	i	11*
CCOC(=O)/C(=C/C=C1\Sc2cc(C)c(C)cc2N1CC)C(C)=O	-37	-11	i	i	i	13*
